Experimental data from ChEMBL document CHEMBL1145994, “CCR2: characterization of the antagonist binding site from a combined receptor modeling/mutagenesis approach” (J Med Chem, 2003).
The source made the active and inactive calls. No cut-off for these calls is given here.

How the values were obtained:
[1] = target: T1, C-C chemokine receptor type 2 (Homo sapiens, UniProt P41597); assay: Inhibition of chemotaxis by C-C chemokine receptor type 2 antagonist in human monocytes was measured in the presence 1 nM MCP-1; type: functional, cell-based
Method in brief: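 Human monocyte chemotaxis driven by 1 nM MCP-1 as agonist. Antagonist added from a 10 mM DMSO stock, final 10 nM to 10 μM; vehicle control included. Values reported as pKb.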
Target sequence in this assay (P41597 whole entry, looked up): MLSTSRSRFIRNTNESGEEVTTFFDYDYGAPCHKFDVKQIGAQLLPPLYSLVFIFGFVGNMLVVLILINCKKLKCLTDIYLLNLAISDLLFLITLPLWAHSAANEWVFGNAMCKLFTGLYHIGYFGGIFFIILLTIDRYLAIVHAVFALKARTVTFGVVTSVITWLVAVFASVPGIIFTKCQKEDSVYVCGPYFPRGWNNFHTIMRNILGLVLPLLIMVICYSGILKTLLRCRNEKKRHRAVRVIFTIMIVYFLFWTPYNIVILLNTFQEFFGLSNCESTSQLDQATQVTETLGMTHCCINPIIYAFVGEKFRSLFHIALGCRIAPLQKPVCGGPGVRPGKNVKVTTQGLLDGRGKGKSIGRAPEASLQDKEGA

[2] = target: C-C chemokine receptor type 2 (Homo sapiens, UniProt P41597, T292A); assay: Binding affinity of compound (10 uM) towards T292A receptor variant (mutant CCR2 receptor) using radioligand [125I]MCP-1 in HEK 293 cells; type: cell-based, HEK293
C-C chemokine receptor type 2 (Homo sapiens, UniProt P41597, T292A), sequence (P41597 whole entry T292A): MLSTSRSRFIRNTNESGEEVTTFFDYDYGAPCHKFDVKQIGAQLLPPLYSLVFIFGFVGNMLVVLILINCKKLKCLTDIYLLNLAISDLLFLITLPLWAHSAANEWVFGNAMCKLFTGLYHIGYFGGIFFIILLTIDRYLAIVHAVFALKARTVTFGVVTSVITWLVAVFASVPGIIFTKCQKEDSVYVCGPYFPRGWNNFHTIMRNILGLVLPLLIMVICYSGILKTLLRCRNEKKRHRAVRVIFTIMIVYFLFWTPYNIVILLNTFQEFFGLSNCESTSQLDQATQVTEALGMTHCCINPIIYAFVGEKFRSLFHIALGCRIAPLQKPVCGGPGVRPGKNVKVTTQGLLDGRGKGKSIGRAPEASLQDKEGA

[3] = target: T1, C-C chemokine receptor type 2; assay: Binding affinity of compound (10 uM) towards WT receptor variant (mutant C-C chemokine receptor type 2) using radioligand [125I]MCP-1 in HEK 293 cells; type: cell-based; details: hek293
Target sequence in this assay (P41597 whole entry, looked up, change not shown): as the sequence (P41597 whole entry, looked up) above

[4] = target: C-C chemokine receptor type 2 (Homo sapiens, UniProt P41597, H121A); assay: Binding affinity of compound (10 uM) towards H121A receptor variant (mutant CCR2 receptor) using radioligand [125I]MCP-1 in HEK 293 cells; type: cell-based, HEK293
C-C chemokine receptor type 2 (Homo sapiens, UniProt P41597, H121A), sequence (P41597 whole entry H121A): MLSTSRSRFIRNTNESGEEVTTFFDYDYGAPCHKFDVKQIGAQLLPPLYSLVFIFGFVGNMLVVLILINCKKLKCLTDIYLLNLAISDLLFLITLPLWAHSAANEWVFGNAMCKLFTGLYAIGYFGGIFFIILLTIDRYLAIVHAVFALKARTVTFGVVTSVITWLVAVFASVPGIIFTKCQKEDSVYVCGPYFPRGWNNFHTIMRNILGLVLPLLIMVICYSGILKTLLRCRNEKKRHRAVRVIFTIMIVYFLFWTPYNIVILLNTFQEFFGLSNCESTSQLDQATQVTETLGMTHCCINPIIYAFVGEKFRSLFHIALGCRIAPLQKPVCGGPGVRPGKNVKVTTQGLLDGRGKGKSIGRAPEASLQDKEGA

[5] = target: C-C chemokine receptor type 2 (Homo sapiens, UniProt P41597, Y49F); assay: Binding affinity of compound (10 uM) towards Y49F receptor variant (mutant CCR2 receptor) using radioligand [125I]MCP-1 in HEK 293 cells; type: cell-based, HEK293
C-C chemokine receptor type 2 (Homo sapiens, UniProt P41597, Y49F), sequence (P41597 whole entry Y49F): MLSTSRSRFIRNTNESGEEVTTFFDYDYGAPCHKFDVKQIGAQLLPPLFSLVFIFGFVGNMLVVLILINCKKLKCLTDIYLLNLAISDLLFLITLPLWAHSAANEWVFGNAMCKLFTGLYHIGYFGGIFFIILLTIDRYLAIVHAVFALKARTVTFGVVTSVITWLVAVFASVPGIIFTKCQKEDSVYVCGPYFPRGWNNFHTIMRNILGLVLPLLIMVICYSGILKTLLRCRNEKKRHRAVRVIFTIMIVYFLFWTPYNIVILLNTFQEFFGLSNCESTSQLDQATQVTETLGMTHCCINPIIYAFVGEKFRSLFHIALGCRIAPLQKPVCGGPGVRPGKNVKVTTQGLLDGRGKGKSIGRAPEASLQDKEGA

[6] = target: C-C chemokine receptor type 2 (Homo sapiens, UniProt P41597, T290A); assay: Binding affinity of compound (10 uM) towards T290A receptor variant (mutant CCR2 receptor) using radioligand [125I]MCP-1 in HEK 293 cells; type: cell-based, HEK293
C-C chemokine receptor type 2 (Homo sapiens, UniProt P41597, T290A), sequence (P41597 whole entry T290A): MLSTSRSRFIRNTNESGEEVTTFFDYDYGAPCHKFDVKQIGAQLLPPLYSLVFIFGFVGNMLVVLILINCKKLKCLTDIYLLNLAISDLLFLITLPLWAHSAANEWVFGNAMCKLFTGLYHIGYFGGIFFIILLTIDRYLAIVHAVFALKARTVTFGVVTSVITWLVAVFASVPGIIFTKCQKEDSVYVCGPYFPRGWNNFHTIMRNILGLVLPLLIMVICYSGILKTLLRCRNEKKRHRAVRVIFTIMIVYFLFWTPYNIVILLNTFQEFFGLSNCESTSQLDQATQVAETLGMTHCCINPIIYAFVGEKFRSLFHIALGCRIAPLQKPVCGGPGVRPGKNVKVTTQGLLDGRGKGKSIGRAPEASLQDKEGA
Method in brief: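 HEK 293 cells transiently transfected with point-mutated human CCR2 (lipofectAMINE Plus, with a human G-protein plasmid cocktail). Membranes were harvested 48 h later in HEPES pH 7/sucrose/EDTA with protease inhibitors.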

[7] = target: C-C chemokine receptor type 2 (Homo sapiens, UniProt P41597, Q288A); assay: Binding affinity of compound (10 uM) towards Q288A receptor variant (mutant CCR2 receptor) using radioligand [125I]MCP-1 in HEK 293 cells; type: cell-based, HEK293
C-C chemokine receptor type 2 (Homo sapiens, UniProt P41597, Q288A), sequence (P41597 whole entry Q288A): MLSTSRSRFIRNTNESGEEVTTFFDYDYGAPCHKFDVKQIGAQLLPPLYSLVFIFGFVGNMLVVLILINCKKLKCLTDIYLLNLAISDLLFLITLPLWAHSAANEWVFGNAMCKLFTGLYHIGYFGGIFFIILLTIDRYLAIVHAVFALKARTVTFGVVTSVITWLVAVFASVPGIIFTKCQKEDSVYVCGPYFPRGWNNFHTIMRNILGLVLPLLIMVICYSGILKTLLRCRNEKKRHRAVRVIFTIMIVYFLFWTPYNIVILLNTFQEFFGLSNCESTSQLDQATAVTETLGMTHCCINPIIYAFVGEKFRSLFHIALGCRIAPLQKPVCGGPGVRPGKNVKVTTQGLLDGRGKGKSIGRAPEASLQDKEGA

[8] = target: T1, C-C chemokine receptor type 2; assay: Binding displacement of [125I]MCP-1 (0.14 nM) was measured on CHO cell membranes expressing human CCR2 (C-C chemokine receptor type 2)
Target sequence in this assay (P41597 whole entry): as the sequence (P41597 whole entry, looked up) above

[9] = target: C-C chemokine receptor type 2 (Homo sapiens, UniProt P41597, D284A); assay: Binding affinity of compound (10 uM) towards D284A receptor variant (mutant CCR2 receptor) using radioligand [125I]MCP-1 in HEK 293 cells; type: cell-based, HEK293
C-C chemokine receptor type 2 (Homo sapiens, UniProt P41597, D284A), sequence (P41597 whole entry D284A): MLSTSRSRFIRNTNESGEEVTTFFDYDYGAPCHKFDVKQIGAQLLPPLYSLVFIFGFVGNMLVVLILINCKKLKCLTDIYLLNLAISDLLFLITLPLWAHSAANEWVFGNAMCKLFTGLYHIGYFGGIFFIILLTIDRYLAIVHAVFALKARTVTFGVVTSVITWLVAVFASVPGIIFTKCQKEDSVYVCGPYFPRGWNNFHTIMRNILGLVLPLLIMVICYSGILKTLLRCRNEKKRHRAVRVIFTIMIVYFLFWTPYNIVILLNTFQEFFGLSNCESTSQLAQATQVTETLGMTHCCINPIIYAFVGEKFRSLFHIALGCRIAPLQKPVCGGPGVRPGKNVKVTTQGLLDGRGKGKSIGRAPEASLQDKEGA

[10] = target: T1, C-C chemokine receptor type 2; assay: Binding affinity of compound (10 uM) towards […] receptor variant (mutant CCR2 receptor) using radioligand [125I]MCP-1 in HEK 293 cells; type: cell-based, HEK293
Method in brief: (§1)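 Wild-type or point-mutant CCR2 cDNA in pcDNA3.1 transiently transfected into HEK-293T cells at 50–80% confluence, with a co-transfected human G-protein plasmid cocktail. Membranes harvested 48 h later by sonication and differential centrifugation.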
Target sequence in this assay (P41597 whole entry, looked up, change not shown): as the sequence (P41597 whole entry, looked up) above

[11] = target: C-C chemokine receptor type 2 (Homo sapiens, UniProt P41597, H121A/T292A); assay: Binding affinity of compound (10 uM) towards H121A/T292A receptor variant (double mutant CCR2 receptor) using radioligand [125I]MCP-1 in HEK 293 cells; type: cell-based, HEK293; method in brief: as §1
C-C chemokine receptor type 2 (Homo sapiens, UniProt P41597, H121A/T292A), sequence (P41597 whole entry H121A/T292A): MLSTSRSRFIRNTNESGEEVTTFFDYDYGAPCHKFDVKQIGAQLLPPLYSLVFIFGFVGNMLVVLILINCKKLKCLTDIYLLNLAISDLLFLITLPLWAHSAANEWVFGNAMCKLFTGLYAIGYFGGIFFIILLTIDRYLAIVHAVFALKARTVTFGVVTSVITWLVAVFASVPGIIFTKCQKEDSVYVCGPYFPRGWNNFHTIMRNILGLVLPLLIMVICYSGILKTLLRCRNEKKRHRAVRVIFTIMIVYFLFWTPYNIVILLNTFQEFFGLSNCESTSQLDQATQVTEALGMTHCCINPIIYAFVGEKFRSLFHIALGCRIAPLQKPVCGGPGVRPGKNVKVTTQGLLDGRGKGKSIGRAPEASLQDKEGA

[12] = target: C-C chemokine receptor type 2 (Homo sapiens, UniProt P41597, E291Q); assay: Binding affinity of compound (10 uM) towards E291Q receptor variant (mutant CCR2 receptor) using radioligand [125I]MCP-1 in HEK 293 cells; type: cell-based, HEK293; method in brief: as §1
[13] = target: C-C chemokine receptor type 2 (Homo sapiens, UniProt P41597, H121F); assay: Binding affinity of compound (10 uM) towards H121F receptor variant (mutant CCR2 receptor) using radioligand [125I]MCP-1 in HEK 293 cells; type: cell-based, HEK293
C-C chemokine receptor type 2 (Homo sapiens, UniProt P41597, H121F), sequence (P41597 whole entry H121F): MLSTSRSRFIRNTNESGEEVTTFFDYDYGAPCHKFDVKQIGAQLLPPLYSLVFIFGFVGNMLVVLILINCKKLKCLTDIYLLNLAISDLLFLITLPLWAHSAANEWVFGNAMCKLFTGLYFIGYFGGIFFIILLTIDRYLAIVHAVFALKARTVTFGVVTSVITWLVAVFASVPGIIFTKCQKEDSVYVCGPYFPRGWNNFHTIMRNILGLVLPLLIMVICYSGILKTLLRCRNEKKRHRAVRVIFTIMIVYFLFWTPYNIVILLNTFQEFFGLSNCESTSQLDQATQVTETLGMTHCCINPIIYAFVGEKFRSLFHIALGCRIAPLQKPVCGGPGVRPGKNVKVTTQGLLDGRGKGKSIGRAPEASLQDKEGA

[14] = target: T1, C-C chemokine receptor type 2; assay: Binding affinity of compound (10 uM) towards Y210A-292A receptor variant (double mutant CCR2 receptor) using radioligand [125I]MCP-1 in HEK 293 cells; Inactive; type: cell-based; details: HEK293; method in brief: as §1
Target sequence in this assay (P41597 whole entry, looked up): as the sequence (P41597 whole entry, looked up) above

[15] = test system: T2, C-C chemokine receptor type 2 (Homo sapiens), P41597 [E291Q]; details: HEK293
T2 sequence (whole entry): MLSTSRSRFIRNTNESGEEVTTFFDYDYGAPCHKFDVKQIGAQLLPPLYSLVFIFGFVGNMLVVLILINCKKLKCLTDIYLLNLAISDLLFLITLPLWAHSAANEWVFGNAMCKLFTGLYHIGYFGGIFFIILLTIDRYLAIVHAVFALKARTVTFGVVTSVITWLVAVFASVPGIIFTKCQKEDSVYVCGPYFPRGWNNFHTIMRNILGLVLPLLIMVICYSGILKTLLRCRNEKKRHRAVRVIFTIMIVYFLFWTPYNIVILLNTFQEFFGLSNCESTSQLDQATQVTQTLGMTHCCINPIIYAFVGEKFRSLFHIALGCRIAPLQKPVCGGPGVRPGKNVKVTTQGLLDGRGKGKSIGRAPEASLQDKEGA

[16] = target: T1, C-C chemokine receptor type 2; details: HEK293
Target sequence in this assay (P41597 whole entry, looked up): as the sequence (P41597 whole entry, looked up) above

[17] = target: T1, C-C chemokine receptor type 2; details: HEK293; remark: listed apart in the source
Target sequence in this assay (P41597 whole entry, looked up): as the sequence (P41597 whole entry, looked up) above

[18] = target: T1, C-C chemokine receptor type 2; assay: Inhibitory activity against C-C chemokine receptor type 2 (antagonist activity); type: functional
Target sequence in this assay (P41597 whole entry): as the sequence (P41597 whole entry, looked up) above

[19] = test system: T2, C-C chemokine receptor type 2 (Homo sapiens), P41597 [E291Q]; assay: Binding affinity of compound (10 uM) towards E291Q receptor variant (mutant CCR2 receptor) using radioligand [125I]MCP-1 in HEK 293 cells; Inactive; type: cell-based; details: HEK293; method in brief: as §1

SMILES | pKb [1] | Ki [2] [nM] | Log Ki [3] | Ki [4] [nM] | Ki [5] [nM] | Ki [6] [nM] | Ki [7] [nM] | Ki [8] [nM] | Ki [9] [nM] | Ki [10] [nM] | Ki [11] [nM] | Ki [12] [nM] | Ki [13] [nM] | Log Ki [14] | Log Ki [15] | Log Ki [16] | Log Ki [17] | IC50 [18] [nM] | Log Ki [19]
Cc1ccc(-c2ccc3c(c2)C=C(C(=O)Nc2ccc(CN(C)C4CCOCC4)cc2)CCC3)cc1 | 8.63 | 759 | -7.16 | 302 | 151 | 105 | 229 | 28.8 | 589 | 2570 | 4790 | 2040 | 24 | inactive |  |  |  |  | 
Cc1ccc2c(c1)C1(CCN(CCc3nc(-c4ccccc4)oc3C)CC1)OC(=O)N2 | 7.57 |  |  |  |  |  |  |  |  |  |  |  |  |  | inactive | inactive | inactive |  | 
Cc1ccc(CN2CC[C@@H](NC(=O)CNC(=O)c3cccc(C(F)(F)F)c3)C2)c(C)c1 | 6.4 | 7760 | -6.47 | 2570 | 316 |  | 316 | 288 | 724 | 1820 |  |  | 661 | inactive |  |  |  | 54 | inactive
O=C(/C=C/c1ccc(Cl)c(Cl)c1)NCCCCCN1CCC(c2c[nH]c3ccc(O)cc23)CC1 | 7.71 | 724 | -7 | 2510 | 16.6 | 129 | 170 |  | 229 | 562 | 2090 |  | 166 |  |  |  |  |  | inactive
Cc1ccc(-c2ccc3c(c2)C=C(C(=O)Nc2ccc(C[N+](C)(C)C4CCOCC4)cc2)CCC3)cc1.[Cl-] | 9.53 | 28.8 | -8.16 | 17.8 | 27.5 | 21.4 | 9.77 | 4.17 | 12.6 | 105 | 182 | 148 | 2.63 |  |  |  |  |  | 
